# Experiments:
# [1] = Antioxidant activity assessed as trolox equivalent of AAPH radical scavenging activity at 1 uM after 2 mins by ORAC-RCoo assay; type: physicochemical
# In short: (§1)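 Peroxyl radical scavenging was measured by the oxygen radical absorbance capacity (ORAC) assay, with Trolox as the positive control. Values are reported as Trolox equivalents (TE).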
# [2] = Antioxidant activity assessed as trolox equivalent of AAPH radical scavenging activity at 10 uM after 2 mins by ORAC-RCoo assay; type: physicochemical; in short: as §1
# [3] = Antioxidant activity assessed as […] reduction power at 1 uM after 1 hr by cupric ion reducing antioxidant capacity assay; type: physicochemical
# [4] = Antioxidant activity assessed as […] reduction power at 10 uM after 1 hr by cupric ion reducing antioxidant capacity assay; type: physicochemical
# [5] = Metal chelating activity of the compound assessed as Cu2+ chelating activity at 10 uM by fluorescence assay relative to control; type: physicochemical
# [6] = Inhibition of alpha-glucosidase (unknown origin) using 3 mM p-NPG solution at 50 uM relative to control; details: Rattus norvegicus
SMILES,Activity [1] [µM],Activity [2] [µM],Activity [3] [µM],Activity [4] [µM],Activity [5] [%],inhibition [6] [%]
CCCCC[C@H](C)O[C@@H]1O[C@H](CO[C@@H]2OC[C@@H](O)[C@H](O)[C@H]2O)[C@@H](O)[C@H](O)[C@H]1O,0.48,2.26,0.17,0.59,20.58,8.54
C=CCc1ccc(O)c(O)c1 [HYDROXYCHAVICOL],2.55,16.26,1.55,22.77,20.48,9.08
CC(C)O[C@@H]1O[C@H](CO[C@@H]2OC[C@@H](O)[C@H](O)[C@H]2O)[C@@H](O)[C@H](O)[C@H]1O,0.31,2.13,0.27,0.63,21.67,7.49
CC1=CC(=O)CC(C)(C)[C@@]1(O)CC[C@@H](C)O[C@@H]1O[C@H](CO)[C@@H](O)[C@H](O)[C@H]1O,0.12,0.92,0.21,0.34,20.5,6.9
OC[C@@]1(O)CO[C@@H](OC[C@H]2O[C@@H](OCc3ccccc3)[C@H](O)[C@@H](O)[C@@H]2O)[C@@H]1O,0.15,1.61,0.46,0.84,19.3,7.93
CCCCC[C@H](C)O[C@@H]1O[C@H](CO[C@@H]2OC[C@](O)(CO)[C@H]2O)[C@@H](O)[C@H](O)[C@H]1O,1.04,3.07,0.34,1.13,19.63,8.62

# More lines, now with the values ahead:
Activity [1] [µM],Activity [2] [µM],Activity [3] [µM],Activity [4] [µM],Activity [5] [%],inhibition [6] [%],SMILES
0.18,1.83,0.41,0.69,22.39,12,OC[C@H]1O[C@@H](OCc2ccccc2)[C@H](O)[C@@H](O)[C@@H]1O
0.22,1.79,0.29,0.54,20.97,7.31,CC(C)O[C@@H]1O[C@H](CO)[C@@H](O)[C@H](O)[C@H]1O
3.59,28.2,9.01,43.82,25,–,COc1cc(C[C@@H](O)CO)ccc1O
0.21,1.65,0.21,0.63,21.42,4.6,COc1cc(O[C@@H]2O[C@H](CO)[C@@H](O)[C@H](O)[C@H]2O)ccc1O [TACHIOSIDE]
0.17,1.71,0.32,0.65,21.8,7.02,C=CCc1ccc(O[C@@H]2O[C@H](CO)[C@@H](O)[C@H](O)[C@H]2O)c(O[C@@H]2O[C@H](CO)[C@@H](O)[C@H](O)[C@H]2O)c1
0.55,2.88,0.29,0.96,24.21,11.7,COc1cc(C[C@@H](O)CO)ccc1O[C@@H]1O[C@H](CO)[C@@H](O)[C@H](O)[C@H]1O
0.62,3.64,0.18,1.68,18.04,–,CCCCO[C@@H]1O[C@H](CO)[C@@H](O)[C@H](O)[C@H]1O
